# KCNQ1 pot = human KCNQ1 channel potentiation or activation; P51787; CHO-K1 KCNQ1, thallium flux FluxOR fluorescence; stronger effect = higher value; B-score at 10 µM; 310,000 tested, 0.35% active; AID 2648;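 active means fluorescence ratio B-score, a plate-corrected score, at least three library SD, with initial intensity B-score within 5 SD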
#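 Schedule – 37 °C overnight plating, 90-min dark dye load, 20-min compound pretreatment · System – stable KCNQ1 CHO-K1 line · Probe or stimulus – thallium- and potassium-containing depolarizing buffer · Measured by – kinetic FluxOR fluorescence, 10 s baseline plus 110 s post-stimulus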
# KCNQ1 block = human KCNQ1 channel inhibition | P51787 | CHO-K1 KCNQ1, FluxOR thallium flux fluorescence; stronger effect = higher value | AID 2642 | B-score at 10 µM | 310,000 tested, 1.3% active;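 active means compounds whose thallium flux B-score, printed positive for inhibition, exceeds three library SD while starting fluorescence stays within three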;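 further: channel opened by potassium depolarization with thallium stimulus after 20 min compound exposure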
# hERG rescue = hERG (human) protection from proarrhythmic block | AID 1511 | CHO-hERG, FluxOR thallium flux, dofetilide IC70 present | 310,000 tested, 0.51% active | activation (rescue from dofetilide block), less the hit threshold, % at 10 µM | Q12809;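 active means activation above the mean of controls blocked by dofetilide plus 5 SD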;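 further: thallium influx through hERG after potassium depolarization seen as dye fluorescence rise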
# KCNK3 block = human KCNK3 channel inhibition, primary screen | B-score at 10 µM | 340,000 tested, 0.84% active | AID 602410 | O14649 | CHO-KCNK3 thallium flux, FluxOR fluorescence; stronger effect = lower value;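 active means B-score under library mean minus 4 SD, starting fluorescence ratio at most library mean plus 5 SD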;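 further: more negative B-score means stronger inhibition of thallium flux through KCNK3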
# Target sequence (O14649 whole entry, looked up): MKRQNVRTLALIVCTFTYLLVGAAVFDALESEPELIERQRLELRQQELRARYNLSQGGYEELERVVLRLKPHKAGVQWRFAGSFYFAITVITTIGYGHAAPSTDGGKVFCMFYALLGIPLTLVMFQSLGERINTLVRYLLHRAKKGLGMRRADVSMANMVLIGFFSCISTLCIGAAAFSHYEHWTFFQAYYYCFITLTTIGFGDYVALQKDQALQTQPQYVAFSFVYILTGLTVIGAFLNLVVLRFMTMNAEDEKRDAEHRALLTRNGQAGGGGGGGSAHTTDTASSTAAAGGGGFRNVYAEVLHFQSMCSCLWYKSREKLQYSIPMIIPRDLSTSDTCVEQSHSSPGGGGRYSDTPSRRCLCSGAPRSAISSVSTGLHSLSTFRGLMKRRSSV
# KCNK9 inh = inhibitors of human KCNK9 two-pore domain potassium channel; Q9NPC2; HEK293 KCNK9, FluxOR thallium flux fluorescence; stronger effect = lower value; B-score at 10 µM; 310,000 tested, 1.2% active; AID 488922;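 active means ratio B-score over 3 SD below the library mean, with starting fluorescence within 5 SD of its mean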;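 further: negative B-score means less thallium flux so channel inhibition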
# KCNK3 inh conf = human KCNK3 channel inhibition, confirmation assay. 2,400 tested, 99% active. CHO-KCNK3 thallium flux, FluxOR fluorescence; 0% buffer, 100% carvedilol maximal block. shares compounds with KCNK3 block. ratio percent of control, % at 10 µM;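 active means ratio percent of control, averaged over triplicates, above buffer control mean plus 5 SD, cut at about 64% in these data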;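 further: ratio is the fluorescence rise from min to max over baseline after thallium stimulus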
# KCNK3 uninduced = counter-screen for KCNK3 inhibitors: effect in non-induced cells; shares compounds with KCNK3 block; AID 651747; non-induced KCNK3 parental cells, FluxOR thallium flux; stronger effect = lower value; 2,400 tested, 40% active; thallium flux ratio (lower = more inhibition) at 10 µM;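 active means thallium flux ratio, averaged over three wells, more than 5 SD below the buffer control mean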;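 further: host cells are CHO cells without KCNK3 induction; ratio is peak minus trough fluorescence over baseline then normalized to buffer controls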
# * hit, by the source's call; i = inactive; x = no result shown. Shown are actives, neighbours in structure and some others; about 3.1% of the full set was active somewhere.
SMILES,KCNQ1 pot,KCNQ1 block,hERG rescue,KCNK3 block,KCNK9 inh,KCNK3 inh conf,KCNK3 uninduced
CCOc1c(Nc2ccc(C(C)C)cc2)c(=O)c1=O,i,i,-6.2,i,i,x,x
C/C(=N\Nc1nc(N2CCCCC2)nc(N2CCOCC2)n1)c1ccccc1O,i,i,-9.2,-9.06*,i,103.7*,i
CC1CN(S(=O)(=O)c2cc(C(=O)N(CCc3ccccc3)Cc3ccccc3)ccc2Cl)CC(C)O1 (stereo unspecified),i,i,-16.0,-8.74*,i,85.0*,i
CCc1ccc2c(c1)C1(NN=C(c3ccc(C)cc3)S1)C(=O)N2 (stereo unspecified),i,7*,-23.2,-8.71*,i,106.0*,0.114*
CCOC(=O)c1cccc(N2C(=O)C3C(C2=O)C2C=CC3C23CC3)c1 (stereo unspecified),i,i,-7.7,-18.2*,i,92.3*,i
CCN(CC)S(=O)(=O)c1cccc(C(=O)NC2CCCCC2)c1,i,i,-11.8,i,i,x,x
Cc1cccc(-n2c(SCC(=O)Nc3nnc(C)s3)nnc2-c2ccoc2C)c1,i,i,-2.8,-13.7*,i,66.0*,0.157*
C/C(=N\Nc1cc(C(F)(F)F)ccc1Cl)c1ccncc1,i,i,-4.8,-9.74*,i,110.3*,i
Cc1ccc(S(=O)(=O)CCC(=O)c2cccc([N+](=O)[O-])c2)cc1,i,i,-26.3,-9.46*,i,113.7*,0.118*
Cc1ccccc1-n1ncc2c1CC(C)(C)CC2NC(=O)CN1CCCC1=O (stereo unspecified),i,i,-6.6,i,i,x,x
Oc1ccccc1-c1csc(-c2ccccc2)n1,i,i,-8.7,-9.11*,-6.62*,115.3*,0.139*
Cc1noc(C)c1COc1ccc(C(=O)N2CCN(S(=O)(=O)c3ccc(F)cc3)CC2)cc1,x,x,x,i,x,x,x
CCOc1ccccc1NC(=O)C1CCCC1,x,x,x,i,x,x,x
Cc1ccc(S(=O)(=O)N(CC(=O)O)Cc2ccco2)cc1,i,i,-6.7,i,i,x,x
N#Cc1nc(COc2ccc(Cl)cc2)oc1NCc1ccc2c(c1)OCO2,i,i,-8.9,-11.4*,i,137.7*,0.156*
CCCOc1cc(C)c(S(=O)(=O)NCc2cccs2)cc1C,x,x,x,i,x,x,x
O=C(CSc1nnc2ccccn12)NNC(=O)c1cccc([N+](=O)[O-])c1,x,x,x,i,x,x,x
Cc1ccc(NC(=O)NC2CC(=O)N(c3ccc4c(c3)OCCO4)C2)c(C)c1 (stereo unspecified),i,i,-18.1,i,i,x,x
O=C(Nc1ccc(Cl)c(Cl)c1)N1N=CCC1c1ccccc1 (stereo unspecified),i,i,-7.0,-9.5*,-6.63*,116.3*,i
CCc1ccc(NC(=O)CSc2nc3ccccc3nc2N2CCCCC2)cc1,i,i,-5.8,i,i,x,x
CCCC(c1nnnn1Cc1cccs1)N1CCN(c2nc3ccccc3s2)CC1 (stereo unspecified),i,i,-1.8,-8.89*,-8.07*,103.7*,i
O=C(COc1ccc(Br)cc1)Nc1ccc(CN2CCOCC2)cc1,i,i,-7.1,i,i,x,x
CC(Nc1cccc(C(=O)NC2CC2)c1)c1nnc(-c2ccccc2)o1 (stereo unspecified),x,x,x,i,x,x,x
CC(=O)c1c(C)[nH]c(C(=O)CN2C(=O)NC3(CCCCC3)C2=O)c1C,x,x,x,i,x,x,x
CC(C)(C)OC(=O)N1CCC(c2c(C(=O)NCC3CCN(C4CCCC4)C3)cnn2-c2cccc(Cl)c2)CC1 (stereo unspecified),i,i,-12.8,i,i,x,x
SMILES,KCNQ1 pot,KCNQ1 block,hERG rescue,KCNK3 block,KCNK9 inh,KCNK3 inh conf,KCNK3 uninduced
CCCNC(=O)CN1CCN(c2cc3ccccc3c(Cl)n2)CC1,i,i,-8.3,i,i,x,x
CCN(CC(=O)NCc1ccc(F)cc1)C(=O)CCNS(=O)(=O)c1cccc(C)c1,x,x,x,i,x,x,x
COc1ccc(CN2CCC(n3nccc3NC(=O)C3CC3)CC2)c(Cl)c1OC,i,i,-6.6,i,i,x,x
O=C(c1cc(Br)ccc1O)N1CCN(S(=O)(=O)Cc2ccccc2)CC1,x,x,x,i,x,x,x
COc1ccc(-c2[nH]c3ccccc3c2SCCNC(=O)c2ccccc2)cc1,i,i,-15.0,-9.63*,i,117.0*,0.14*
CC1CC(C)CN(S(=O)(=O)N2CCCC(C(=O)NCCc3ccccc3)C2)C1 (stereo unspecified),i,i,-0.7,i,i,x,x
COc1cc(C(=O)NCC(=O)N/N=C/c2ccc(-c3ccc([N+](=O)[O-])cc3)o2)cc(OC)c1OC,i,i,-14.4,-10.1*,i,95.0*,i
CC(Cc1ccccc1)NC(=O)CC(c1ccccc1)c1ccccc1O (stereo unspecified),i,i,-3.8,i,i,x,x
COc1ccc(O)c(C(=O)C2c3ccccc3C(=O)N2c2ccc(C)cc2)c1 (stereo unspecified),i,i,-9.4,-11.3*,i,132.7*,0.135*
CC(CNC(=S)Nc1cc(F)cc(F)c1)CSc1ccc(Cl)cc1 (stereo unspecified),i,9*,-14.9,-12.5*,i,117.0*,0.137*
Cc1nn(-c2ccccc2)c(C)c1/C=N/NC(=O)c1cc(-c2ccc(Cl)s2)[nH]n1,i,i,-27.2,-11.5*,i,131.0*,i
COc1ccc(CNCC(O)(c2ccc(Cl)cc2)c2ccc(Cl)cc2)cc1OC,i,i,-18.9,i,i,x,x
CC1=CC(C)(C)N2C(=O)C3(C(C#N)=C(N)Oc4cc(O)ccc43)c3c(C)c(C)cc1c32 (stereo unspecified),i,i,-16.2,-8.91*,i,81.0*,0.16*
COc1ccc(CCC(=O)NCCc2ccc(Cl)cc2)cc1,i,i,-6.0,i,i,x,x
O=C(OCc1nc(-c2ccccc2)oc1COC(=O)c1ccco1)c1ccco1,i,i,-3.1,-9.08*,i,101.7*,i
O=C(Nc1ccc(CN2CCOCC2)cc1)c1ccc(-c2ccc(Cl)cc2Cl)o1,i,i,-15.1,-9.66*,i,103.0*,i
CCC1Cc2c(nc(N)c3c(N)nc(N4CCCCC4)c(C#N)c23)O1 (stereo unspecified),i,i,-2.8,-9.56*,i,96.7*,i
O=C(Nc1ccc(OC(F)F)c(Cl)c1)c1ccccn1,i,i,-17.6,i,i,x,x
Cc1ccc(C)c(S(=O)(=O)N(C)C2(C)CCS(=O)(=O)C2)c1 (stereo unspecified),i,i,-11.3,i,i,x,x
Cc1cc(=O)oc2cc(NC(=O)c3ccccc3OC(F)F)ccc12,i,i,-5.6,-11.2*,i,105.3*,i

# High-throughput results deposited in PubChem by Johns Hopkins Ion Channel Center.
